Measured values pooled from the literature.
HTR2A: 5-hydroxytryptamine receptor 2A (HTR2A, Homo sapiens, UniProt P28223)
PPO3: PPO3 (Agaricus bisporus, UniProt C7FF04)
OPRK1: Kappa-type opioid receptor (OPRK1, Homo sapiens, UniProt P41145)

Structure (SMILES)	target	read-out	action	technique	concentration	inhibition
COc1cc2c3c(c1OC)-c1c(OC)ccc(O)c1CC3N(C)CC2 (stereo not drawn)	HTR2A	ligand displacement	–	radioligand	10 µM	36%
COc1cc(/C=C/C(=O)O)ccc1OCc1cn(CC(=O)Nc2ccccc2)nn1	PPO3	enzyme activity	inhibitor	–	40 µM	10.4%
CN1CCC[C@H]1c1cccnc1	OPRK1	ligand displacement	–	–	50 µM	-10.9%
CC(C)CC(=O)OC[C@H]1O[C@@](C#N)(c2ccc3c(N)ncnn23)[C@H](O)[C@@H]1O	Adenosine receptor A2a (ADORA2A, Homo sapiens, UniProt P29274)	cell-free assay	–	–	20 µM	13%
COc1cc2c3c(c1OC)-c1c(OC)ccc(Br)c1CC3N(C)CC2 (stereo not drawn)	HTR2A	ligand displacement	–	radioligand	10 µM	80%
CC[C@H](C)[C@@H](C(=O)N1CCC[C@H]1c1nccs1)N(C)C(=O)[C@H](CC(C)C)N(C)C(=O)[C@H](Cc1ccc(OC)cc1)N(C)C(=O)/C=C(\C)OC	Cannabinoid receptor 1 (CNR1, Homo sapiens, UniProt P21554)	β-arrestin recruitment	antagonist	–	20 µM	53%
COc1cc(/C=C/C(=O)O)ccc1OCc1cn(CC(=O)Nc2ccc([N+](=O)[O-])cc2C)nn1	PPO3	enzyme activity	inhibitor	–	40 µM	44.9%
COc1cc2c3c(c1OC)-c1c(OC)ccc(Cl)c1CC3N(C)CC2 (racemic)	HTR2A	ligand displacement	–	radioligand	10 µM	70%
COc1cc(/C=C/C(=O)O)ccc1OCc1cn(CC(=O)Nc2ccc(Cl)cc2Cl)nn1	PPO3	enzyme activity	inhibitor	–	40 µM	7.73%
COc1cc2c(cc1OC)-c1c(OC)c(OC)cc3c1[C@H](C2)N(C)CC3 (racemic)	HTR2A	ligand displacement	–	radioligand	10 µM	34%
COc1cc(/C=C/C(=O)O)ccc1OCc1cn(CC(=O)Nc2ccccc2Cl)nn1	PPO3	enzyme activity	inhibitor	–	40 µM	16.2%
c1cncc([C@@H]2CCCN2)c1	OPRK1	ligand displacement	–	–	50 µM	-6.74%
